Screening data: PubChem, several laboratories
Compounds with a hit are over-represented: about 2.9% of the library has one in this group of screens.
Apaf-1 inh: human Apaf-1 inhibition; O14727; reconstituted apoptosome caspase-3 activity, DEVD-Rh110 fluorescence; inhibition, % at 20 µM; 330,000 compounds, 0.71% hits; AID 489030; active means inhibition of at least 40% at 20 µM;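 further: plate controls were DMSO wells for no effect and DEVD-CHO caspase inhibitor wells for full effect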
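System – cell-free apoptosome with Apaf-1, procaspase-3 and caspase-9 · Buffer or medium – pH 7.5 Hepes buffer with CHAPS, BSA, DTT · Also added – cytochrome c with DEVD-Rh110 · Times – 30 min compound preincubation, 50 min activation, room temperature · Technique – Rh110 fluorescence intensity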
MEKK2mut PB1 HTS: signal of MEK5 binding to mutant human MEKK2 PB1 domain | bead flow cytometry, Alexa488-MEK5 binding to MEKK2 mutant | percent response, % at 10 µM | 290,000 compounds, 0.35% hits | AID 1530; in the data active means percent response above about 24%, passing the limit was not always enough
UBC13 inh: inhibitors of human UBC13 polyubiquitin chain formation; 330,000 compounds, 0.47% hits; P61088; inhibition, % at 20 µM; TR-FRET; in the data active means inhibition above about 45%, passing the limit was not always enough
MEKK2wt PB1 HTS: raises or lowers MEK5 binding to wildtype human MEKK2 PB1 domain. AID 1531. 290,000 compounds, 1.1% hits. Q9Y2U5. bead flow cytometry, Alexa488-MEK5 binding to MEKK2 WT; actives lie on both sides. binding response (% of control), % at 10 µM; in the data active means binding response below about 67% or above about 130%
MEKK3 PB1 HTS: modulators (inhibitors or enhancers) of MEK5 binding to human MEKK3 PB1 domain. AID 1529. bead-based flow cytometry, Alexa488-MEK5 binding to MEKK3; actives lie on both sides; 0 = blocked by unlabeled MEK5, 100 = vehicle. binding response (% of control), % at 10 µM. 290,000 compounds, 1.4% hits;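 active means binding response more than 3 SD above or below the average of its plate-row segment, actives on both sides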;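 further: Alexa488 bead fluorescence after subtracting the streptavidin-only scavenger bead signal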
Target sequence (Q99759 whole entry, looked up, the tested form may be a part): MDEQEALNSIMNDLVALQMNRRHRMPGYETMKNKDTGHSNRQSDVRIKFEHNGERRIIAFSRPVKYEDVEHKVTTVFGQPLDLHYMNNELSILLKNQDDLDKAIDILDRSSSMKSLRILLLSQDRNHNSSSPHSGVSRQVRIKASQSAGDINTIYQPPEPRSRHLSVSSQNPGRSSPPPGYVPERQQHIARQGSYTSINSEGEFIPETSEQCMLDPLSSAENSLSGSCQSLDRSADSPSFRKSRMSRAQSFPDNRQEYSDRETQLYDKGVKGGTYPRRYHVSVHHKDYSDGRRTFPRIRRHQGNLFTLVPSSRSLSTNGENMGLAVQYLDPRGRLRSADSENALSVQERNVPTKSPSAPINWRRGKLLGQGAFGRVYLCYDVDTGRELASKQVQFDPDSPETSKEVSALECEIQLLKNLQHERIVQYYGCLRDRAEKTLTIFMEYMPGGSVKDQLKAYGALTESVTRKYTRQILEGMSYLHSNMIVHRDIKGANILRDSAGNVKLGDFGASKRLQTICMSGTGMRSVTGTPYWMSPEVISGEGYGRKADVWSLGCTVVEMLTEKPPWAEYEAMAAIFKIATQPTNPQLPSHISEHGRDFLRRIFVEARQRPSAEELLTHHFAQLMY
MEKK2wt confirm: raises or lowers MEK5 binding to wildtype human MEKK2, retest; AID 1892; bead flow cytometry, Alexa488-MEK5 binding to MEKK2 WT; actives lie on both sides; 5,900 compounds, 2.4% hits; binding response (% of control), % at 10 µM; shares compounds with MEKK3 PB1 HTS; in the data active means binding response below about 16% or above about 210%; inactive means in between
MEKK2mut confirm: signal of MEK5 binding to mutant human MEKK2, retest; AID 1893; shares compounds with MEKK3 PB1 HTS; percent response, % at 10 µM; 5,900 compounds, 2% hits; bead flow cytometry, Alexa488-MEK5 binding to MEKK2 mutant; in the data active means percent response mostly above about 71%, no sharp cut-off; inactive means mostly below about 38%;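 further: higher means compound restores mutant binding toward wildtype level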
MEKK3 confirm: confirmation of inhibitors of MEK5 binding to human MEKK3; binding response (% of control), % at 10 µM; shares compounds with MEKK3 PB1 HTS; bead flow cytometry, Alexa488-MEK5 binding to MEKK3; stronger effect = lower value; AID 1894; 5,900 compounds, 1.8% hits;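 active means binding response below 72% of control, or above a set upper limit, though filed actives all read lower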;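 further: 100% = DMSO only wells and 0% = binding blocked by excess unlabeled MEK5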
* = called active by the depositor; i = inactive; · = no result given; [ ] = remark or other dose.

SMILES	Apaf-1 inh	MEKK2mut PB1 HTS	UBC13 inh	MEKK2wt PB1 HTS	MEKK3 PB1 HTS	MEKK2wt confirm	MEKK2mut confirm	MEKK3 confirm
COc1cccc(C2CC3C(=O)C=CC2N3Cc2ccccc2)c1 (stereo unspecified)	15	1	-11	105	157*	98	-9	99
COc1ccc(Cc2c(O)[nH]c(=S)[nH]c2=O)cc1	-1	5	-10	105	99	·	·	·
O=C1CCCN1C(=O)c1cncc(Br)c1	1	-2	8	104	105	·	·	·
CCC1(c2ccccc2)C(=O)N(COC)C(=O)N(COC)C1=O	-10	4	2	104	97	·	·	·
CCn1nc(-c2ccccc2)nc2c(=O)n(C)c(=O)nc1-2	98*	11	-169	109	108	·	·	·
CN(C)CCN(CC1CCCN(Cc2ccccc2F)C1)C(=O)Cc1ccccc1F (stereo unspecified)	·	30*	·	121	111	115	5	102
OCCNCCc1c[nH]c2ccc(OCc3ccccc3)cc12	14	31*	22	164*	109	167	30	108
CCCCCCn1c(O)c(C=Nc2ccccc2N2CCOCC2)c(=O)[nH]c1=S	16	24	-2	29*	101	·	·	·
CCCCCCCCCOc1ccc2[nH]cc(CCN)c2c1	·	34*	·	252*	114	·	·	·
COc1ccc(CN2CCN(Cc3ccccc3F)CC2)cc1	0	3	3	102	104	·	·	·
Clc1ccc(CO/N=C(\Cn2ccnc2)c2ccc(Cl)cc2Cl)c(Cl)c1	36	6	51*	121	104	·	·	·
C[N+]1(C)C2CC[C@H]1CC(OC(=O)C(CO)c1ccccc1)C2 (stereo partly specified)	-6	·	-4	·	·	·	·	·
O=C(N/N=C/c1c(O)n(CCC2=CCCCC2)c(=O)[nH]c1=O)c1ccccc1	17	1	-17	111	149*	100	-1	104
Nc1c(C(=O)NCc2ccco2)c2nc3ccccc3nc2n1CCN1CCCCC1	5	29*	-26	146*	122*	139	16	105
CCN(CC)c1ccc(/C=N/c2sc3c(c2C#N)C2CCN3CC2)c(O)c1	·	92*	·	96	109	84	-22	93
Oc1ccc2c3c1O[C@H]1c4oc5ccccc5c4C[C@@]4(O)[C@@H](C2)N(CC2CC2)CC[C@]314	-13	8	14	121	106	·	·	·
O=c1[nH]c(=S)n(CCC2=CCCCC2)c(O)c1C=NCc1cccnc1	1	3	-10	99	102	·	·	·
O=[N+]([O-])[N-][n+]1cnn(Cc2ccc(Cl)cc2)c1	3	-7	-15	93	99	·	·	·
C[n+]1c2ccccc2nc2ccc(NCCO)cc21	94*	0	i	95	85	·	·	·
COc1ccc(N2CCN(CCCN)CC2)cc1	5	23	7	152*	104	162	34	108
Cc1cc(OCC(=O)N2C[C@H]3C[C@@H](C2)c2cccc(=O)n2C3)c2c(C)cc(=O)oc2c1	1	-1	4	99	101	·	·	·
CCCNC1=C(C)C(=O)C2=C(C1=O)C(COC(N)=O)[C@]1(OC)C3NC3CN21 (stereo partly specified)	57*	1	-22	95	87	·	·	·
Cc1ccc2c(c1)[C@@H]1CN(C)CC[C@@H]1N2C(=O)Nc1cccc(C(F)(F)F)c1	11	26	11	139*	110	110	5	97
COc1ccc2[nH]cc(CCN)c2c1	0	14	2	152*	91	111	12	99
C=CCNC(=O)c1c(N)n(CCN2CCOCC2)c2nc3ccccc3nc12	-17	5	3	98	97	·	·	·
SMILES	Apaf-1 inh	MEKK2mut PB1 HTS	UBC13 inh	MEKK2wt PB1 HTS	MEKK3 PB1 HTS	MEKK2wt confirm	MEKK2mut confirm	MEKK3 confirm
Nc1c(C(=O)NC2CCCC2)c2nc3ccccc3nc2n1CC1CCCO1 (stereo unspecified)	94*	·	12	·	·	·	·	·
CC(C#N)CCC#N (stereo unspecified)	-4	·	4	·	·	·	·	·
Cc1ccc2c(c1)C1CN(C)CCC1N2C(=O)Nc1cccc(C(F)(F)F)c1 (stereo unspecified)	17	15	11	127	103	·	·	·
CCCCCSc1cc(OC)c(CCN)cc1OC	6	14	22	127	107	·	·	·
CCC(C)N1C(=O)/C(=C\c2cc3c4c(c2)CCCN4CCC3)C(=O)NC1=S (stereo unspecified)	-2	-5	-1	6.0*[inhibitor]	76	58	-24	87
COc1ccc2[nH]c3c(c2c1)CCN=C3C	30	·	6	·	·	·	·	·
NCCCN1CCN(c2ccccc2)CC1	-2	28	-7	152*	98	133	25	101
COc1ccc(CNCCc2c[nH]c3ccccc23)c(OC)c1OC	-15	8	14	118	105	·	·	·
CCC(C)N1C(=O)/C(=C\c2cnc(N(C)C)nc2)C(=O)NC1=S (stereo unspecified)	18	-1	-18	96	101	·	·	·
O=C1NC(=S)NC(=O)C1=Cc1ccc(OCC(=O)N2CCCC2)cc1	4	1	0	98	100	·	·	·
Cc1cc(OCC(=O)N2CCC(C(=O)O)(c3ccccc3)CC2)c2c(C)c(C)c(=O)oc2c1	-8	-1	5	101	98	·	·	·
CCOC(=O)C(C)(CC)NC(=O)CSP(=S)(OCC)OCC (stereo unspecified)	-2	-14	-2	80	77	·	·	·
CCOP(=O)(OCC)C(O)c1cccnc1 (stereo unspecified)	2	5	1	108	104	·	·	·
CC[n+]1c(SC)ccc2cc(OC)ccc21	-9	1	-5	108	175*	107	5	103
CN1CCN(/N=C/c2c(O)n(Cc3ccc(F)cc3)c(=O)[nH]c2=O)CC1	-11	18	3	106	105	·	·	·
